G6PDH counter = L. mesenteroides G6PDH inhibition counter-screen | AID 1020 | inhibition, % at 5 µM | 200,000 tested, 0.12% active | Purified L. mesenteroides G6PDH, diaphorase/resazurin coupled fluorescence, 45 min
PfGluPho inh = PfG6PD (Plasmodium falciparum) enzyme inhibition. 350,000 tested, 0.78% active. PfGluPho enzyme, NADPH resazurin-diaphorase fluorescence. inhibition, % at 20 µM;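 active = inhibition reaching at least a set limit at 20 µM in the primary screen, cut at about 59% in these data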;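 note: 0% = DMSO wells with substrate and 100% = DMSO wells lacking glucose-6-phosphate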
DTT redox prof = compounds producing H2O2 with reducing agent – biochemical, NIH compound library profiling, artefact control for MLSCN library redox annotation, primary screen | 200,000 tested, 0.03% active | DTT-dependent redox cycling H2O2, phenol red/HRP absorbance; 100% = 100 µM peroxide control, 0% = buffer | AID 878 | activation, % at 10 µM;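 active = activation of at least 50% relative to the plate's high and low controls in the primary single-dose screen; inactive = activation below 50%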;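 note: compound incubated with DTT at 0.8 mM final as the reducing agent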
Diaph act CS = counter-screen for diaphorase-based assays: diaphorase activators and chemical reducers | AID 1229 | 190,000 tested, 0.005% active | Diaphorase/resazurin coupled assay, resorufin fluorescence, 16 min; stronger effect = higher value; 1 = vehicle wells, 0 = NADH-free wells | activation factor at 20 µM;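 active = diaphorase activity raised at least twofold by the compound at 20 µM; inactive = activation factor below 2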
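Material: Clostridium kluyveri diaphorase, purified enzyme; Quantity: enzyme 0.07 U/mL final; Medium: HEPES pH 7.4 buffer with MgCl2 and Tween 20; Dosing: single compound dose of 20 µM, 1% DMSO final; Schedule: 16 min reaction at room temperature; Measured by: red resorufin fluorescence at 544/590 nm excitation/emission.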
Diaphorase inh = inhibits diaphorase or chemically oxidizes, flagging diaphorase assay artifacts. diaphorase resazurin-to-resorufin fluorescence, NADH, 16 min; bacterial (C. kluyveri) enzyme, not human. inhibition, % at 20 µM. 190,000 tested, 0.69% active. AID 1217;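 active = primary screen inhibition at 20 µM above a set limit, cut at about 50% in these data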;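 note: plate controls were DMSO with full reaction for no effect and wells lacking NADH for full effect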
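Test system: Clostridium kluyveri diaphorase enzyme / Quantity: diaphorase at 0.14 U/mL in enzyme working solution / Incubation: 16-min room-temperature incubation before reading / Benchmarks: NADH-free wells as positive control, DMSO-only neutral wells / Signal: resorufin fluorescence 544/590 nm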
L major viab = Leishmania major promastigote growth inhibition. inhibition, % at 10 µM. 200,000 tested, 9% active. Leishmania major promastigotes, resazurin fluorescence viability;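 note: promastigotes grown with compound for 44 hours at 28 °C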
Active calls of the source: *; · = no result shown. The entries come from a sample that favours hits as a whole. Cut-off read from the data, not from the text of the source, unless noted: active = inhibition above about 50%; inactive = the rest.

SMILES	G6PDH counter	PfGluPho inh	DTT redox prof	Diaph act CS	Diaphorase inh	L major viab
O=C(Nc1ccccc1C(F)(F)F)c1ncn[nH]1	·	-19	·	·	·	·
Cc1csc(NC(=O)C2CCCN(S(=O)(=O)c3ccc(Br)s3)C2)n1 (stereo not given)	2	-5	0	0.9	11	61*
COc1ccccc1N1CCN(C(=O)Nc2cccc(Cl)c2)CC1	-2	-11	0	0.8	16	78*
CC1CCc2c(nc3ncnn3c2N2CCN(c3ccccc3)CC2)C1 (stereo not given)	7	-4	1	0.9	10	52*
COc1ccc(NC(=O)COC(=O)c2c3c(nc4ccccc24)CCCC3)cc1Cl	20	18	0	1	0	23
COc1ccc(/C=N/Nc2nc(N3CCCC3)nc(N3CCCC3)n2)cc1	0	-9	0	0.8	16	63*
COc1ccccc1OCCN1CSC(=S)N(C)C1	4	-14	0	0.9	14	100*
O=C(Cc1ccccc1)NN=Cc1ccccc1	·	1	·	·	·	·
COc1ccc(NC(=O)c2cc(-c3ccccn3)nc3c(C)cc(C)cc23)c(C)c1	·	-19	·	·	·	·
Cc1noc(C)c1COc1cccc(C(=O)Nc2ccc(OCc3ccccc3)cc2)c1	-1	-3	1	0.8	18	53*
Cc1ccc(-c2csc(N(CC3CCCO3)C(=O)c3ccco3)n2)cc1 (stereo not given)	6	0	0	0.7	27	76*
CCCCn1c(N)c(N(CC(C)C)C(=O)CSCC(=O)Nc2ccc(OC)cc2)c(=O)[nH]c1=O	·	1	·	·	·	·
CCN(CC(=O)Nc1ccc2c(c1)OCCO2)CC(=O)Nc1ccc2c(c1)OCO2	7	-3	0	0.8	16	9
Cc1cc(N2C3CCC2CC(O)(c2ccc(F)cc2)C3)nc(-c2ccccc2)n1 (stereo not given)	6	-2	0	0.8	18	58*
CN(C)C(CNc1ccc([N+](=O)[O-])cc1C#N)c1ccccc1 (stereo not given)	3	6	-1	1	3	15
COc1ccc(NS(=O)(=O)c2cc(C(=O)NNC(=O)c3ccncc3)ccc2OC)c(OC)c1	·	-12	·	·	·	·
COC(=O)c1cc(=O)n(Cc2ccc(F)cc2)c(=Nc2ccccc2)s1	·	11	·	·	·	·
Cc1cc(=O)[nH]c(N=N/C(=N/Nc2ccccc2C)c2ccccc2)n1	5	-11	0	0.9	5	98*
O=C(CCCN1C(=O)/C(=C/c2ccco2)SC1=S)Nc1ccccc1C(=O)O	·	-9	·	·	·	·
CCC(C)N1C(=O)S/C(=C/c2ccc3c(c2)n(C)c(=O)n3C)C1=O (stereo not given)	1	4	0	0.9	15	47
CN(C(=O)C1CCCN1S(=O)(=O)c1ccc(Cl)cc1)c1ccccc1 (stereo not given)	·	9	·	·	·	·
CCOC(=O)c1c(NC(=O)CN2CCOCC2)sc(C(=O)NC)c1C	3	-10	0	1	-3	5
Cc1ccccc1NC(=O)NC1(C(=O)NCC2CCCO2)CCCCC1 (stereo not given)	·	-8	·	·	·	·
Cc1nc(COc2ccc(C(=O)NCc3ccccc3CN3CCCCC3)cc2)cs1	·	-5	·	·	·	·
Cc1sc(NC(=O)c2sc3nc4c(C)cccc4cc3c2N)c(C#N)c1C	12	41	-6	0.4	59*	56*
SMILES	G6PDH counter	PfGluPho inh	DTT redox prof	Diaph act CS	Diaphorase inh	L major viab
Cc1ccc(C(c2cc(Cl)c3cccnc3c2O)N2CCN(C)CC2)cc1 (stereo not given)	·	8	·	·	·	·
CCOc1ccc(NC(=O)CSc2ncn[nH]2)cc1	·	1	·	·	·	·
O=C1N=C(N2CCN(c3ccccc3)CC2)S/C1=C\c1cn[nH]c1-c1ccccc1	-12	-6	0	0.9	11	52*
CC(C)NCCOCCOc1ccccc1F	0	-13	9	0.9	8	-1
O=C(NNc1ccccc1)C(=O)N1CCCCC1	-8	-3	0	0.9	11	67*
O=C(c1cc2ncccn2n1)N1CCc2c([nH]c3ccccc23)C1c1ccccc1F (stereo not given)	19	8	-1	·	·	56*
COc1ccccc1-c1c(C)oc2c(CN3CCN(C)CC3)c(O)ccc2c1=O	12	7	0	0.9	15	90*
CN(C)Cc1c(C(=O)N/N=C/C2CC=CCC2)nnn1-c1nonc1N (stereo not given)	·	6	·	·	·	·
O=C(Nc1cc(Sc2nc3ccccc3s2)cc([N+](=O)[O-])c1)c1cccc(F)c1F	-23	-1	1	0.9	12	73*
O=C(Nc1cnn(Cc2ccc(F)cc2)c1)c1noc2c1CCCC2	9	24	0	0.9	12	100*
CCN1C(=O)c2cccc3c(S(=O)(=O)NCCc4c[nH]c5ccccc45)ccc1c23	12	1	0	0.7	28	99*
Cc1cc(C)c(OC2(c3ccccc3)OC(=O)c3ccccc32)c(C)c1 (stereo not given)	9	35	-4	0.9	10	3
CN1CCN(c2ncnc3c2cnn3-c2ccc(Cl)cc2)CC1	12	15	0	1	5	88*
COc1cccc(Oc2ccc(S(=O)(=O)N3CCOCC3)cc2[N+](=O)[O-])c1	·	25	·	·	·	·
CCCCCn1c(=O)[nH]c2cc(C(=O)NCCCN3CCC(C)CC3)ccc2c1=O	5	-6	-1	0.9	5	58*
Cc1ccc(Oc2ccc(NC(=O)Cn3ccsc3=N)cc2)cc1	-8	10	-1	1.1	-9	100*
C=CCc1cc(Cl)ccc1OCCNCCOC	9	-12	-1	0.9	7	95*
COc1cc(OC)c(N(C)S(=O)(=O)c2cccc(C(=O)OCC(=O)c3c[nH]c4ccccc34)c2)cc1Cl	2	7	-1	0.7	30	97*
Cc1ccc(-n2ccnc2SCC(=O)c2c(N)n(C3CC3)c(=O)[nH]c2=O)cc1C	·	-1	·	·	·	·
O=C(CN1CCN(c2ncccn2)CC1)N1CCN(C(c2ccccc2)c2ccccc2)CC1	·	·	1	·	·	98*
Cc1cc(C)nc(SCc2ccc(C(=O)N/N=C/c3cccc(O)c3O)cc2)n1	-1	26	1	0.5	47	98*
COc1cccc(C(=S)N2CCCC2)c1OC	·	50	·	·	·	·
COc1ccc(-c2c(C)[nH]n3c(=O)c(Cc4ccccc4)c(C)nc23)cc1	12	35	1	1	-1	81*
Cc1cc(C(=O)CN2C(=O)NC(c3ccccc3)(c3ccccc3)C2=O)c(C)n1Cc1ccco1	15	6	2	0.7	33	52*
CCCCN(CCCC)c1nc2ccccc2nc1C(C#N)C(=O)NCCCOC (stereo not given)	11	-11	0	0.8	22	9
Cn1c2ccccc2c(=O)c2ccc(C#Cc3ccc(N)cc3)cc21	·	5	·	·	·	·
COc1ccc(NC(=O)NC23CC4(C)CC(C)(CC(C)(C4)C2)C3)cc1	10	4	-1	1	0	95*

Screening results as filed in PubChem.
